ChEMBL document CHEMBL4627381, “Licochalcone A Selectively Resensitizes ABCG2-Overexpressing Multidrug-Resistant Cancer Cells to Chemotherapeutic Drugs” (J Nat Prod, 2020)

Assays:
[1] = biological target: T1, Broad substrate specificity ATP-binding cassette transporter ABCG2 (Homo sapiens, UniProt Q9UNQ0); assay: Reversal of human ABCG2-mediated multidrug resistance in HEK293/R482 cells assessed as fold change in mitoxantrone IC50 at 3 uM after 72 hrs by CCK8 assay relative to mitoxantrone IC50; format: cell-based
T1 sequence (Q9UNQ0 whole entry): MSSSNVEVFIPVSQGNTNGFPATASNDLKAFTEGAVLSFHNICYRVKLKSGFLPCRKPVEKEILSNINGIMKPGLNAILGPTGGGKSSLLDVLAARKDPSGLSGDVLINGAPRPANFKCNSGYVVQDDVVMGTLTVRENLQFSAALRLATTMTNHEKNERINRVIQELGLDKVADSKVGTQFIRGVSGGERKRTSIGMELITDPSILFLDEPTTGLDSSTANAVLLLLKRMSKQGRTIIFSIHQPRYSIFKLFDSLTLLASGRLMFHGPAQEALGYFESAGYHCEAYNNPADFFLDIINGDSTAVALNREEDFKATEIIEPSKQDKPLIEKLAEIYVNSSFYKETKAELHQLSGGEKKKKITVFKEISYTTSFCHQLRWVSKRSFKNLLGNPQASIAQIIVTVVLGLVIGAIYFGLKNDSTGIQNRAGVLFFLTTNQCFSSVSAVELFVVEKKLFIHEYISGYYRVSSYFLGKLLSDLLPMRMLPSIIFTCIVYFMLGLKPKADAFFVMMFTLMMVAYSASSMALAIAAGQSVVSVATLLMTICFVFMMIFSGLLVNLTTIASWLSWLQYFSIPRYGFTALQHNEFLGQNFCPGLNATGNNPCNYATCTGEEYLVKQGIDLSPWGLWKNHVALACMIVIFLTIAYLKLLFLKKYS
Procedure, shortened: (§1)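 Cells were seeded at 5000/well for 24 h, then given colchicine, etoposide, mitoxantrone or topotecan ± non-toxic modulator (0.5–3.0 μM) for 72 h, with DMSO up to 0.5%. IC50 came from fitted curves (mean ± SD, three experiments). Fold-reversal = IC50 without modulator ÷ IC50 with modulator.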

[2] = system: S1-M1-80; assay: Potentiation of topotecan-induced apoptosis in human S1-M1-80 cells harboring ABCG2 (unknown origin) assessed as late apoptotic cells at 10 uM incubated for 48 hrs by annexin V/propidium iodide staining based flow cytometry (reference value: 6%); format: functional
[3] = system: S1; assay: Induction of apoptosis in human S1 cells assessed as late apoptotic cells at 10 uM incubated for 48 hrs in presence of topotecan by annexin V/propidium iodide staining based flow cytometry (reference value: 3.6%); format: functional
Procedure, shortened: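 S1 cells were exposed for 48 h to DMSO, 10 μM compound, 5 μM topotecan, or 5 μM topotecan plus 10 μM compound. They were then stained with 1.25 μg/mL annexin V–FITC and 0.1 mg/mL PI for 15 min at room temperature. 10000 cells per sample were analysed by flow cytometry; three independent experiments.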

[4] = biological target: T1, Broad substrate specificity ATP-binding cassette transporter ABCG2; assay: Modulation of ABCG2 (unknown origin) expressed in H460-MX20 cells assessed as increase in intracellular pheophorbide A accumulation at 20 uM incubated for 1 hr by FACScan flow cytometry; format: cell-based
Procedure, shortened: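 Cells held drug-free 7 days. 3 × 10^5 cells were suspended in IMDM with 5% FCS and loaded with pheophorbide A (ex 395/em 670 nm) for 1 h, with or without LCA (20 μM for single-concentration accumulation) or Ko143 3 μM as reference. Read immediately by flow cytometry. Efflux inhibition was run over a concentration range; mean ± SD of three experiments.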

[5] = system: GES1; assay: Cytotoxicity against human GES-1 cells; format: cell-based
[6] = system: NCI-H460; assay: Effect on topotecan-induced cytotoxicity against human H460 cells assessed as fold change in topotecan IC50 at 3 uM after 72 hrs by MTT assay relative to topotecan IC50; format: functional
Procedure, shortened: (§2)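 Parental S1 colon and H460 lung cancer cells were exposed for 72 h to a mitoxantrone or topotecan concentration series, with or without modulator at 0.5–3.0 μM, and read by MTT. Fold-reversal is IC50 without modulator divided by IC50 with modulator, taken from dose-response curves of three independent experiments.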

[7] = system: NCI-H460; assay: Effect on mitoxantrone-induced cytotoxicity against human H460 cells assessed as fold change in mitoxantrone IC50 at 0.5 uM after 72 hrs by MTT assay relative to mitoxantrone IC50; format: functional; procedure, shortened: as §2
[8] = biological target: T1, Broad substrate specificity ATP-binding cassette transporter ABCG2; assay: Reversal of ABCG2 (unknown origin)-mediated multidrug resistance in human S1-M1-80 cells assessed as fold-change in topotecan IC50 at 2 uM after 72 hrs by MTT assay relative to topotecan IC50; format: cell-based; details: s1-m1-80, 72 h
Procedure, shortened: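 MTT readout in S1-M1-80 colon cancer cells (mitoxantrone-selected, held in 80 μM mitoxantrone, then drug-free 7 days before assay). Cells were seeded at 5000/well for 24 h, then given increasing mitoxantrone or topotecan with DMSO or non-toxic modulator for 72 h at 37 °C. IC50 came from fitted dose-response curves (at least three independent experiments). Fold-reversal = IC50 without modulator ÷ IC50 with modulator.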

[9] = system: S1; assay: Effect on mitoxantrone-induced cytotoxicity against human S1 cells assessed as fold change in mitoxantrone IC50 at 2 uM after 72 hrs by MTT assay relative to mitoxantrone IC50; format: functional; procedure, shortened: as §2
[10] = system: S1; assay: Effect on mitoxantrone-induced cytotoxicity against human S1 cells assessed as fold change in mitoxantrone IC50 at 0.5 uM after 72 hrs by MTT assay relative to mitoxantrone IC50; format: functional; procedure, shortened: as §2
[11] = system: HEK293; assay: Effect on mitoxantrone-induced cytotoxicity against HEK293 cells assessed as fold change in mitoxantrone IC50 at 2 uM after 72 hrs by CCK8 assay relative to mitoxantrone IC50; format: cell-based; details: human, hek293, 72 h
Procedure, shortened: (§3)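 Reversal assay in parental pcDNA-HEK293 and transfected HEK293 lines (ABCB1 for colchicine, ABCC1 for etoposide, ABCG2 for mitoxantrone/topotecan). Substrate drug series was given with or without nontoxic modulator (0.5, 1.0, 2.0 or 3.0 μM) for 72 h, with a CCK-8 read-out. Fold-reversal is substrate IC50 without modulator divided by IC50 with modulator. Three independent experiments.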

[12] = biological target: T2, Multidrug resistance-associated protein 1 (Homo sapiens, UniProt P33527); assay: Reversal of human ABCC1-mediated multidrug resistance in HEK293/MRP1 cells assessed as fold-change in etoposide IC50 at 2 uM after 72 hrs by CCK8 relative to etoposide IC50; format: cell-based; procedure, shortened: as §1
T2 sequence (P33527 whole entry): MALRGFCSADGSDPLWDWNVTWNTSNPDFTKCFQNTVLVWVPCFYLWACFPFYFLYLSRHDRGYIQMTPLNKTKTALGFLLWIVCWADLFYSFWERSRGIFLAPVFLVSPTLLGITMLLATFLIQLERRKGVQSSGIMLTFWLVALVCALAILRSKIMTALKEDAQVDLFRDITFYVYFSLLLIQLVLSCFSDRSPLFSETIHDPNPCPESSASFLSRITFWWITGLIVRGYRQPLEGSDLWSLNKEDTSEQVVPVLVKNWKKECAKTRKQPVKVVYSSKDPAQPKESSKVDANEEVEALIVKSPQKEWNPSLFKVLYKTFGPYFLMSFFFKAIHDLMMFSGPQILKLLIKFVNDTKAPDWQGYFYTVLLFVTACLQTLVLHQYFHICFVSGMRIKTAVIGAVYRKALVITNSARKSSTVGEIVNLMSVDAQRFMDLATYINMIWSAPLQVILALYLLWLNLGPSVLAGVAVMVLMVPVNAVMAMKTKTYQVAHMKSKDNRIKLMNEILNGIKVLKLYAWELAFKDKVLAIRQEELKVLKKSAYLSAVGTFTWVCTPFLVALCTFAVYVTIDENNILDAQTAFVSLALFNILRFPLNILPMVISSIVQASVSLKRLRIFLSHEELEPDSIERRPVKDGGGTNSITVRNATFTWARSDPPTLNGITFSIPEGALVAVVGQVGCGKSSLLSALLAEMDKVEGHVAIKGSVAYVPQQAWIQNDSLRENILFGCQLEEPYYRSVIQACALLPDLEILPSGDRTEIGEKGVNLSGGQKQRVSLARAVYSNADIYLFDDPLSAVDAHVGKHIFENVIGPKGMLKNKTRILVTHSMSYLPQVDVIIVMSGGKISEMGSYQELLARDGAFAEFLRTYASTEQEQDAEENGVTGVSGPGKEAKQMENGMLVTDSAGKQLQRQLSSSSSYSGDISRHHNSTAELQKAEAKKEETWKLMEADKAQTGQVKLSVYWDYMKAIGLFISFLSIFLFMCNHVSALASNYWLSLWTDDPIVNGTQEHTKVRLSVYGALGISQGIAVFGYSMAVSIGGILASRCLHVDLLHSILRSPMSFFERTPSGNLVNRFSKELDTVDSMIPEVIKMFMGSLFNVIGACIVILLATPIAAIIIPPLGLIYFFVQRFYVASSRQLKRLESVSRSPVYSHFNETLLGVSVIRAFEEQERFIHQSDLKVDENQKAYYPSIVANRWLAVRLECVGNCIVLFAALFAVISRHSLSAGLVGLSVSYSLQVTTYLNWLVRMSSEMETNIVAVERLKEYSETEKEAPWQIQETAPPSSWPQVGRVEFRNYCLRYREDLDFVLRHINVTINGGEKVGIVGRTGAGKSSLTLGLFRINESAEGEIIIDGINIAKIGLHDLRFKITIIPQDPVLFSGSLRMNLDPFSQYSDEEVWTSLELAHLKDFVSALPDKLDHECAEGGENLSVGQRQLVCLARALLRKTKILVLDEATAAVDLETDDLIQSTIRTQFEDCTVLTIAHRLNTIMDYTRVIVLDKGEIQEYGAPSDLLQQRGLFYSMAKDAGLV

[13] = biological target: T2, Multidrug resistance-associated protein 1; assay: Reversal of human ABCC1-mediated multidrug resistance in HEK293/MRP1 cells assessed as fold-change in etoposide IC50 at 0.5 uM after 72 hrs by CCK8 relative to etoposide IC50; format: cell-based; procedure, shortened: as §1
[14] = system: HEK293; assay: Effect on etoposide-induced cytotoxicity against HEK293 cells assessed as fold change in etoposide IC50 at 1 uM after 72 hrs by CCK8 assay relative to etoposide IC50; format: cell-based; details: human, hek293, 72 h; procedure, shortened: as §3
[15] = biological target: ATP-dependent translocase ABCB1 (Homo sapiens, UniProt P08183); assay: Reversal of human ABCB1-mediated multidrug resistance in HEK293/MDR19 cells assessed as fold change in colchicine IC50 at 3 uM after 72 hrs by CCK8 relative to colchicine IC50; format: cell-based; procedure, shortened: as §1
Chain of ATP-dependent translocase ABCB1 (P08183 whole entry): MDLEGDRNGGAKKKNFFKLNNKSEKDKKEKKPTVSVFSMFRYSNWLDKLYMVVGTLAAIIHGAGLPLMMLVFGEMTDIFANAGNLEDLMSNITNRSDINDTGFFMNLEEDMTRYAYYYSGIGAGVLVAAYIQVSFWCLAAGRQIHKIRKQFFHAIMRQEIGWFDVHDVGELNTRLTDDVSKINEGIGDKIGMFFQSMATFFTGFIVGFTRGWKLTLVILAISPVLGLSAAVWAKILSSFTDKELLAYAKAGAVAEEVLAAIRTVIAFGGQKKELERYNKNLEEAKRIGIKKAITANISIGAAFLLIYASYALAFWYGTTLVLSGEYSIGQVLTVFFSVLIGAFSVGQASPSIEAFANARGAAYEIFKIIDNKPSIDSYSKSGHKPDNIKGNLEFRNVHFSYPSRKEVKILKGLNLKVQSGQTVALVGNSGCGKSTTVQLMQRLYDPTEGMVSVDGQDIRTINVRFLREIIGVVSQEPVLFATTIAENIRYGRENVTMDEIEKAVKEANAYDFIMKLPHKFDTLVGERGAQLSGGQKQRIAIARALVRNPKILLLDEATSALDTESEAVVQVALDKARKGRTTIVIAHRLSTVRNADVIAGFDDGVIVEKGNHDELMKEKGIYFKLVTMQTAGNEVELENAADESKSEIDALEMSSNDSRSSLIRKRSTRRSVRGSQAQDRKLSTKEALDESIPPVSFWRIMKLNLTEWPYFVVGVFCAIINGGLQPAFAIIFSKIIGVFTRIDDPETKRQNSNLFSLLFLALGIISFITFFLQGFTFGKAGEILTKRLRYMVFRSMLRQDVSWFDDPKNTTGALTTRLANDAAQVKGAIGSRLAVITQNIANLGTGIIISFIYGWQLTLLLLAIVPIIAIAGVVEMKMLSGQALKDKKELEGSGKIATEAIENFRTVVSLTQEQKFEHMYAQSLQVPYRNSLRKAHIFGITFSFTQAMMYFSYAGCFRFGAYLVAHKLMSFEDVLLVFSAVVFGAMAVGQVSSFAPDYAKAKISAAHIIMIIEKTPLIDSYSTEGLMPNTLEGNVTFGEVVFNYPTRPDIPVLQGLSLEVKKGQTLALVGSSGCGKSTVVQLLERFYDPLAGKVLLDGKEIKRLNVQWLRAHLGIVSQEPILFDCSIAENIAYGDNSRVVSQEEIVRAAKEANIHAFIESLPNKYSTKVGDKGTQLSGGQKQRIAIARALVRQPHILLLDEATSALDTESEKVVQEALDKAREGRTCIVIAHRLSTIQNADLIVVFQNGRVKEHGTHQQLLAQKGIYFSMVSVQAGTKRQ

[16] = system: HEK293; assay: Effect on Colchicine-induced cytotoxicity against HEK293 cells assessed as fold change in colchicine IC50 at 1 uM after 72 hrs by CCK8 assay relative to colchicine IC50; format: cell-based; details: human, hek293, 72 h; procedure, shortened: as §3

`C=CC(C)(C)c1cc(/C=C/C(=O)c2ccc(O)cc2)c(OC)cc1O` [LICOAGROCHACONE A] was tested, and the “fold change (FC)” value [1] was 8.1, the Activity [2] was 22.5% and the Activity [3] was 22.5%. For the same molecule, the Activity [4] was “Active”, the IC50 [5] was > 180 µM and the “fold change (FC)” value [6] was 1.7. The “fold change (FC)” value [7] was 0.8, the “fold change (FC)” value [8] was 24.7 and the “fold change (FC)” value [9] was 1.1. For the same molecule, the “fold change (FC)” value [10] was 1.1, the “fold change (FC)” value [11] was 1 and the “fold change (FC)” value [12] was 1. The “fold change (FC)” value [13] was 1.2, the “fold change (FC)” value [14] was 0.7 and the “fold change (FC)” value [15] was 0.9. The “fold change (FC)” value [16] was 1.1.
